Results taken from article PMC6585844 (Clinical Pharmacology in Drug Development, 2018).
“And” between values parts separate entries of the source, which are not always exact repeats. Equal entries are not always repeated. Where two headings read alike, the source gives them in different places.

Assays:
[1] = system: hypokalemic PP and hyperkalemic PP; settings: doses from approximately 100 to 200 mg/day, versus placebo; cited from earlier work
[2] = system: cytochrome P450 (CYP) 2C9; settings: cited from earlier work
[3] = Multiple‐dose; format: in vivo, human; settings: for AUCτ, mean ± SD: after last of 9 multiple doses; for Cmax / Tmax: human, plasma, oral
Procedure, shortened: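 After the single dose, the same subjects took the assigned dose twice daily, 9 doses, with only a morning dose on the final day. Morning doses were fasted; evening doses were taken without regard to meals. Plasma was sampled predose on days 3–7 (A–D) or 4–8 (E), then 0.5–12 h postdose. AUCτ by trapezoidal method; fluctuation 100*(Cmax−Cmin)/Cavg; accumulation as AUCτ/AUC0-t.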

[4] = Safety/tolerability; format: in vivo, human
Procedure, shortened: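 Open-label oral dose escalation. Cohorts A–E received 10 doses (1 single, then 9 twice daily). Cohort F (n = 6) took titrated twice-daily doses of 100–800 mg/day on days 1–14, up to 28 doses, and was assessed for safety only. Vital signs were taken at screening, baseline and each study day, with a 12-lead ECG at screening. AEs were recorded when reported.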

[5] = format: in vivo, human; settings: for AUC0‐t, mean ± SD: fasted, plasma to 48 h
Procedure, shortened: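 Healthy adults, cohorts A–E (n = 6 each), single oral tablet dose (25–400 mg) with 8 oz water after ≥10 h fast plus 4 h more. Potassium-EDTA plasma sampled predose and 0.5–48 h, stored −70°C ≤62 days, solid-supported liquid-liquid extraction. AUC0-t by trapezoidal method; AUC0-∞ = AUC0-t + Clast/λ. BQL values taken as zero. Power-model dose proportionality with 95% CI.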

[6] = Cohort A (n = 6): 1 × 25 mg then 9 × 25 mg BID
[7] = Cohort B (n = 6): 1 × 50 mg then 9 × 50 mg BID
[8] = Cohort C (n = 6): 1 × 100 mg then 9 × 100 mg BID
[9] = Cohort D (n = 6): 1 × 200 mg then 9 × 200 mg BID
[10] = Cohort E (n = 6): 1 × 400 mg then 9 × 400 mg BID
[11] = Cohort F (n = 6): dose titration 50 to 400 mg BID, up to 28 doses
[12] = Cohort A 25 mg single oral dose (n = 6)
[13] = Cohort B 50 mg single oral dose (n = 6)
[14] = Cohort C 100 mg single oral dose (n = 6)
[15] = Cohort D 200 mg single oral dose (n = 6)
[16] = Cohort E 400 mg single oral dose (n = 6)

## NS(=O)(=O)c1cc(Cl)c(Cl)c(S(N)(=O)=O)c1 [dichlorphenamide]
[1]
  Frequency and severity of attacks in primary periodic paralysis: significant reduction
[2]
  Effect on CYP2C9‐mediated 7‐methoxy‐4‐(trifluoromethyl)coumarin (MFC) metabolism: relatively weak activator
[3]; Cohort A 25 mg BID (n = 5)
  Cavg, mean ± SD: 837 ± 274 ng/mL
  AUCτ, mean ± SD: 10,038 ± 3283 ng˙h/mL
[3]; Cohort B 50 mg BID (n = 6)
  Cavg, mean ± SD: 1527 ± 549 ng/mL
  AUCτ, mean ± SD: 18,329 ± 6593 ng˙h/mL
[3]; Cohort C 100 mg BID (n = 6)
  Cavg, mean ± SD: 3122 ± 1108 ng/mL
  AUCτ, mean ± SD: 37,468 ± 13,298 ng˙h/mL
[3]; Cohort D 200 mg BID (n = 5)
  Cavg, mean ± SD: 7080 ± 2854 ng/mL
  AUCτ, mean ± SD: 84,960 ± 34,245 ng˙h/mL
[3]; Cohort E 400 mg BID (n = 3)
  Cavg, mean ± SD: 17,298 ± 5219 ng/mL
  AUCτ, mean ± SD: 207,577 ± 62,626 ng˙h/mL
[3]; 25 mg
  Cmax: 1150 ± 239 ng/mL
  Tmax: 2 h
[3]; 50 mg
  Cmax: 2220 ± 959 ng/mL
  Tmax: 3 h
[3]; 100 mg
  Cmax: 4870 ± 1890 ng/mL
  Tmax: 1.5 h
[3]; 200 mg
  Cmax: 10700 ng/mL
  Tmax: 2 h
[3]; 400 mg
  Cmax: 26600 ng/mL
  Tmax: 1 h
[3]; multiple doses 25–400 mg BID
  Slope for LnAUCτ (dose proportionality, power model), with 95%CI: 1.09 (95%CI, 0.92–1.26)
  Slope for LnCmax (dose proportionality, power model), with 95%CI: 1.13 (95%CI, 0.95–1.31)
[3]; multiple‐ versus single‐dose phase
  Accumulation ratios of AUCτ/AUC0‐t: greater than 1
[4]; 800 mg total daily dose, short‐term study
  Tolerability for extended use: intolerable for extended use
[4]; [6]
  Blood potassium decreased, TEAE of any severity, subjects: 0
  Dizziness, TEAE of any severity, subjects: 0
  Dysgeusia, TEAE of any severity, subjects: 0
  Dyspnea, TEAE of any severity, subjects: 0
  Oral paresthesia, TEAE of any severity, subjects: 0
  Paresthesia, TEAE of any severity, subjects: 0
  Subjects discontinuing due to TEAE: 0 n (%)
  Subjects reporting at least 1 TEAE: 1 (16.7) n (%)
  Subjects reporting at least 1 serious TEAE: 0 n (%)
  Total TEAEs reported: 1
  Treatment‐related AEs reported: 0
[4]; [7]
  Blood potassium decreased, TEAE of any severity, subjects: 0
  Dizziness, TEAE of any severity, subjects: 0
  Dysgeusia, TEAE of any severity, subjects: 0
  Dyspnea, TEAE of any severity, subjects: 0
  Oral paresthesia, TEAE of any severity, subjects: 0
  Paresthesia, TEAE of any severity, subjects: 0
  Subjects discontinuing due to TEAE: 0 n (%)
  Subjects reporting at least 1 TEAE: 1 (16.7) n (%)
  Subjects reporting at least 1 serious TEAE: 0 n (%)
  Total TEAEs reported: 3
  Treatment‐related AEs reported: 2
[4]; [8]
  Blood potassium decreased, TEAE of any severity, subjects: 1 (16.7)
  Dizziness, TEAE of any severity, subjects: 0
  Dysgeusia, TEAE of any severity, subjects: 0
  Dyspnea, TEAE of any severity, subjects: 0
  Oral paresthesia, TEAE of any severity, subjects: 0
  Paresthesia, TEAE of any severity, subjects: 2 (33.3)
  Subjects discontinuing due to TEAE: 0 n (%)
  Subjects reporting at least 1 TEAE: 4 (66.7) n (%)
  Subjects reporting at least 1 serious TEAE: 0 n (%)
  Total TEAEs reported: 16
  Treatment‐related AEs reported: 14
[4]; [9]
  Blood potassium decreased, TEAE of any severity, subjects: 0
  Dizziness, TEAE of any severity, subjects: 4 (66.7)
  Dysgeusia, TEAE of any severity, subjects: 3 (50.0)
  Dyspnea, TEAE of any severity, subjects: 3 (50.0)
  Oral paresthesia, TEAE of any severity, subjects: 1 (16.7)
  Paresthesia, TEAE of any severity, subjects: 2 (33.3)
  Subjects discontinuing due to TEAE: 1 n (%) and 1 (16.7) n (%)
  Subjects reporting at least 1 TEAE: 6 (100) n (%)
  Subjects reporting at least 1 serious TEAE: 0 n (%)
  Total TEAEs reported: 36
  Treatment‐related AEs reported: 33
[4]; [10]
  Blood potassium decreased, TEAE of any severity, subjects: 1 (16.7)
  Dizziness, TEAE of any severity, subjects: 3 (50.0)
  Dysgeusia, TEAE of any severity, subjects: 1 (16.7)
  Dyspnea, TEAE of any severity, subjects: 1 (16.7)
  Oral paresthesia, TEAE of any severity, subjects: 1 (16.7)
  Paresthesia, TEAE of any severity, subjects: 4 (66.7)
  Subjects discontinuing due to TEAE: 3 n (%) and 3 (50.0) n (%)
  Subjects reporting at least 1 TEAE: 6 (100) n (%)
  Subjects reporting at least 1 moderate TEAE: 1 (16.7) n (%)
  Subjects reporting at least 1 serious TEAE: 0 n (%)
  Total TEAEs reported: 42
  Treatment‐related AEs reported: 39
[4]; [11]
  Dizziness, TEAE of any severity, subjects: 0
  Dysgeusia, TEAE of any severity, subjects: 0
  Dyspnea, TEAE of any severity, subjects: 1 (16.7)
  Oral paresthesia, TEAE of any severity, subjects: 0
  Paresthesia, TEAE of any severity, subjects: 2 (33.3)
  Subjects discontinuing due to TEAE: 6 n (%) and 6 (100) n (%)
  Subjects reporting at least 1 TEAE: 6 (100) n (%)
  Subjects reporting at least 1 moderate TEAE: 2 (33.3) n (%)
  Subjects reporting at least 1 serious TEAE: 1 (16.7) n (%)
  Total TEAEs reported: 50
  Treatment‐related AEs reported: 40
[4]; all cohorts
  TEAEs reported as moderate: 7
[4]; all cohorts (N = 36)
  Dizziness, number of subjects: 7 subjects
  Paresthesia (including oral), number of subjects: 12 subjects
  Subjects reporting at least 1 TEAE in gastrointestinal system organ class: 28%
  Subjects reporting at least 1 TEAE in nervous system organ class: 50%
[4]; all cohorts, 36 enrolled
  Subjects withdrawn/discontinued due to AEs: 10 subjects
[4]; any subject
  Changes in vital signs or ECG findings: No clinically relevant changes
[4]; cohort C, poststudy
  Serum potassium, clinically significant reduction in 1 subject: 2.8 mmol/L
[4]; cohort F
  Serious TEAE of rash requiring brief hospitalization, subjects: 1 subject
  Subjects with below‐normal serum potassium: 5 of 6
[4]; cohort F (all 800 mg/day)
  Discontinuations to which hypokalemia contributed: 5 of 6
[4]; cohort F, multiple study time points
  Serum potassium, lowest recorded value: 2.8 mmol/L
[4]; cohorts A through E, poststudy
  Subjects with clinically significant reductions in serum potassium: 2 subjects
[4]; cohorts D, E, and F
  Subjects with at least one mild‐to‐moderate AE: 100%
[5]; [12]
  AUC0‐∞, mean ± SD: 5908 ± 3959 ng˙h/mL
  AUC0‐t, mean ± SD: 2327 ± 731 ng˙;h/mL
[5]; [13]
  AUC0‐∞, mean ± SD: 14,734 ± 4555 ng˙h/mL
  AUC0‐t, mean ± SD: 7897 ± 2055 ng˙;h/mL
[5]; [14]
  AUC0‐∞, mean ± SD: 28,901 ± 13,317 ng˙h/mL
  AUC0‐t, mean ± SD: 19,119 ± 7317 ng˙;h/mL
[5]; [15]
  AUC0‐∞, mean ± SD: 66,456 ± 26,211 ng˙h/mL
  AUC0‐t, mean ± SD: 38,132 ± 8249 ng˙;h/mL
[5]; [16]
  AUC0‐∞, mean ± SD: 142,007 ± 16,279 ng˙h/mL
  AUC0‐t, mean ± SD: 88,243 ± 12,616 ng˙;h/mL
[5]; human, plasma, oral
  half-life: 32 to 68 h
[5]; human, plasma, oral, Median Tmax, range across doses, single doses 25–400 mg
  Tmax: 1.5 to 3 h
[5]; human, plasma, po, 25 mg
  Cmax: 298 ± 77 ng/mL
  half-life: 68.4 ± 35 h
[5]; human, plasma, po, 50 mg
  Cmax: 709 ± 490 ng/mL
  half-life: 51.4 ± 24 h
[5]; human, plasma, po, 100 mg
  Cmax: 1510 ± 909 ng/mL
  half-life: 31.9 ± 11 h
[5]; human, plasma, po, 200 mg
  Cmax: 3030 ± 1210 ng/mL
  half-life: 41 ± 17 h
[5]; human, plasma, po, 400 mg
  Cmax: 6320 ± 1280 ng/mL
  half-life: 38.6 ± 8 h
[5]; single doses 25–400 mg
  Slope for LnAUC0‐t (dose proportionality, power model), with 95%CI: 1.29 (95%CI, 1.18‐1.40)
  Slope for LnCmax (dose proportionality, power model), with 95%CI: 1.11 (95%CI, 0.97‐1.26)
